Measurements reported in ChEMBL document CHEMBL3739358 (J Med Chem, 2015).
The source made the active and inactive calls. The calls are words filed in the database; no cut-off is given here.

Tests used:
[1] = target: D(2) dopamine receptor (Rattus norvegicus, UniProt P61169); assay: Displacement of [3H]Spiroperidol from cloned rat dopamine D2L receptor expressed in HEK293 cells by liquid scintillation counting analysis; assay type: cell-based
How it was run: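 Competition with [3H]spiroperidol binding at cloned rat D2L and D3 receptors expressed in HEK-293 cells, giving Ki values; the selectivity ratio is D2L Ki divided by D3 Ki.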

[2] = target: D(3) dopamine receptor (Rattus norvegicus, UniProt P19020); assay: Displacement of [3H]Spiroperidol from cloned rat dopamine D3 receptor expressed in HEK293 cells by liquid scintillation counting analysis; assay type: cell-based
D(3) dopamine receptor (Rattus norvegicus, UniProt P19020), sequence (P19020 whole entry): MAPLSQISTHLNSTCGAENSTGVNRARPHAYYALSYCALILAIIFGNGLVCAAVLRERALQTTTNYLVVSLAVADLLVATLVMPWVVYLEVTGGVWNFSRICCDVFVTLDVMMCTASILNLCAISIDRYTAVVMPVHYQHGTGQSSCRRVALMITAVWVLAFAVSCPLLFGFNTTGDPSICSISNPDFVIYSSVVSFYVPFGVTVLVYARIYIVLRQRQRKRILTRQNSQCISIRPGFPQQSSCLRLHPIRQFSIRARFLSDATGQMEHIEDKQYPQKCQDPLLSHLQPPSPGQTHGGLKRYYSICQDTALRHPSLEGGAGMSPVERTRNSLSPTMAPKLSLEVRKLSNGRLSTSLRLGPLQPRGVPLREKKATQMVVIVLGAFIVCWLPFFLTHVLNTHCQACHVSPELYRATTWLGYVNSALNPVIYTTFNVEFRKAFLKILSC

[3] = system: HEK293; assay: Selectivity ratio of Ki for cloned rat dopamine D2L receptor to Ki for cloned rat dopamine D3 receptor expressed in HEK293 cells; assay type: cell-based
How it was run: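 Competition with [3H]spiroperidol binding at cloned rat D2L and D3 receptors expressed in HEK-293 cells, giving Ki values; the selectivity ratio is D2L Ki divided by D3 Ki. Means ± SEM of 3−6 experiments, each in triplicate.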

[4] = Antioxidant activity assessed as DPPH free radical scavenging activity after 30 mins; assay type: physicochemical; conditions: 0.5 h
[5] = target: T1, D(3) dopamine receptor (Homo sapiens, UniProt P35462); assay: Agonist activity at human D3 receptor expressed in CHO cells by [35S]GTPgammaS binding assay; assay type: functional, cell-based
T1 sequence (P35462 whole entry): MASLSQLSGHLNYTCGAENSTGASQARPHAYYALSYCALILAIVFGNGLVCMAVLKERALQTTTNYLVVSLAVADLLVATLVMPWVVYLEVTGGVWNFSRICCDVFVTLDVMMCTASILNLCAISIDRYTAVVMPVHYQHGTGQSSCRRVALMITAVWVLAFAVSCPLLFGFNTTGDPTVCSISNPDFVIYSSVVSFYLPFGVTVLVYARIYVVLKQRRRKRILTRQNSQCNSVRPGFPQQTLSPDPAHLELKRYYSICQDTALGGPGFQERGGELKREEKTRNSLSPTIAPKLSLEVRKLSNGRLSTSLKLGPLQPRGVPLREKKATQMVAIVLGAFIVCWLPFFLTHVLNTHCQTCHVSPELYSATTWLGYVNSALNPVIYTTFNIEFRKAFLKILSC

[6] = target: D(2) dopamine receptor (Homo sapiens) (UniProt P14416); assay: Agonist activity at human D2 receptor expressed in CHO cells by [35S]GTPgammaS binding assay relative to dopamine; assay type: functional, cell-based
D(2) dopamine receptor (Homo sapiens), sequence (P14416 whole entry): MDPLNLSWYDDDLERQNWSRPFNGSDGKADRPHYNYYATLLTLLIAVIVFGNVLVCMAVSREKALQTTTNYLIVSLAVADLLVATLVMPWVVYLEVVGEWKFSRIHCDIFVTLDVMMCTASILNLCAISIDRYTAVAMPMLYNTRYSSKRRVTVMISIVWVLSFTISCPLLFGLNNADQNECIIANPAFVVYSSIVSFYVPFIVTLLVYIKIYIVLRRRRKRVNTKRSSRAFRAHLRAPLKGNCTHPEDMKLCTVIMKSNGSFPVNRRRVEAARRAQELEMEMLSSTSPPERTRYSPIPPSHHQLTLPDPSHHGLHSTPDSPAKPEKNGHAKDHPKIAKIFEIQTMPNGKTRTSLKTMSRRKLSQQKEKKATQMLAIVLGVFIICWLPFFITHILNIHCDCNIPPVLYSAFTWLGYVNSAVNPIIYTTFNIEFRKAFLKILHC
How it was run: (§1)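 Stimulation of [35S]GTPγS binding in CHO cells expressing hD2 or hD3 receptors. EC50 is the concentration giving half-maximal stimulation. […] Mean ± SEM of 3−6 experiments, each in triplicate.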

[7] = Neuroprotective activity against 6-OHDA-induced death of rat PC12 cells assessed as cell viability pretreated for 24 hrs at 20 uM measured 24 hrs post 6-OHDA challenge by MTT assay relative to 6-OHDA-treated control; assay type: functional; conditions: PC-12, read-out: Activity
[8] = system: Rattus norvegicus; assay: Reversal of reserpine-induced hypolocomotion in Sprague-Dawley rat at 10 umol/kg, ip administered 18 hrs post reserpine challenge measured for 6 hrs relative to reserpine-treated control; assay type: functional, organism-based
How it was run: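 Male and female Sprague−Dawley rats (220−225 g) were given reserpine 5.0 mg/kg sc 18 h beforehand and acclimatized in chambers for 1 h. Drug was given at 10 μmol/kg ip, and horizontal activity was recorded by infrared beam breaks for 6 h in 30 min bins. Three rats per group, compared with saline controls by one-way ANOVA with Dunnett's test.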

[9] = target: T1, D(3) dopamine receptor; assay: Agonist activity at human D3 receptor expressed in CHO cells by [35S]GTPgammaS binding assay relative to dopamine; assay type: functional, cell-based; how it was run: as §1
[10] = system: PC-12; assay: Neuroprotective activity against 6-OHDA-induced death of rat PC12 cells assessed as cell viability pretreated for 24 hrs measured 24 hrs post 6-OHDA challenge by MTT assay relative to 6-OHDA-treated control; assay type: functional, cell-based
How it was run: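 PC12 cells were pretreated with compound for 24 h; the medium was then replaced and 75 μM 6-OHDA added for a further 24 h. Controls received 0.01% DMSO. Viability was measured by MTT (0.5 mg/mL final, 3−4 h, A570/690 nm). Mean ± SD of at least three experiments, each in four to six replicates.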

[11] = Cytotoxicity against rat PC12 cells at 0.001 to 30 uM by MTT assay relative to control; assay type: cell-based; conditions: pc-12, in the assay text read “0.01 to 30 uM” for “0.001 to 30 uM”
How it was run: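 PC12 cells were grown in RPMI 1640 with 10% heat-inactivated horse serum and 5% FBS at 37 °C, seeded at 17000 cells/well for 24 h, then exposed to 0.01−30 μM compound. Viability was read by MTT (0.5 mg/mL final, 3−4 h), formazan dissolved in methanol:DMSO, A570 with 690 nm background, relative to untreated controls.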

[12] = target: D(2) dopamine receptor (Homo sapiens) (UniProt P14416); conditions: CHO, 1 uM
[13] = target: D(2) dopamine receptor (Homo sapiens) (UniProt P14416); conditions: CHO, 200 nM
[14] = target: D(2) dopamine receptor (Homo sapiens) (UniProt P14416); assay: Antagonist activity against human D2 receptor expressed in CHO cells assessed as inhibition of dopamine-induced [35S]GTPgammaS binding; assay type: functional, cell-based

D(2) dopamine receptor, sequence (P61169 whole entry): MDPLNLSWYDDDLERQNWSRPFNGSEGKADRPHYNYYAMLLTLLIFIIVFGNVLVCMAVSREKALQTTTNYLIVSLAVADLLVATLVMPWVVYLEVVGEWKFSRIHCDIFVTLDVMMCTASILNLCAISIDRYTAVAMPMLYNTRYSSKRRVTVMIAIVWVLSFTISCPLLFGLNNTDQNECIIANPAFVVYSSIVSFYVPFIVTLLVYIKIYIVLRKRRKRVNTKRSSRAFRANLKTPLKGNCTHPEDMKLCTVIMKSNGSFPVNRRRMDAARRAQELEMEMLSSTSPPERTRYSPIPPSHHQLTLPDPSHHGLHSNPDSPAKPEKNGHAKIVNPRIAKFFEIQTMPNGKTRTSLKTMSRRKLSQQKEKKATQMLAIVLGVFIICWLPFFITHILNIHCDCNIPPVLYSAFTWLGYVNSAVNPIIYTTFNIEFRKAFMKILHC

CCCN(CCN1CCN(Cc2c[nH]c3cccc(Cl)c23)CC1)C1CCc2nc(N)sc2C1 (racemic)
Ki [1]: 1160 nM | Ki [2]: 13.8 nM | Ratio Ki [3]: 84

CCCN(CCN1CCN(c2ccc3cc[nH]c3c2Cl)CC1)[C@H]1CCc2nc(N)sc2C1.O=C(O)C(F)(F)F
Ki [1]: 16.4 nM | Activity [4]: Dose-dependent effect | EC50 [5]: 1.41 nM | Ki [2]: 1.15 nM | Emax [6]: 101% | viability at 20 µM [7]: 30% | Activity [8]: Active | Emax [9]: 113% | Activity [10]: Dose-dependent effect | Activity [11]: Non-toxic

CCCN(CCN1CCN(Cc2c[nH]c3cccc(F)c23)CC1)C1CCc2nc(N)sc2C1 (racemic)
Ki [1]: 992 nM | Ki [2]: 8.87 nM | Ratio Ki [3]: 112

CCCN[C@H]1CCc2nc(N)sc2C1
Activity [8]: Active

CCCN1CCC[C@@H](c2cccc(O)c2)C1
Ke [12]: 383 nM | Emax [6]: 19.8% | Ke [13]: 362 nM | Ke [14]: 372 nM | Emax [9]: 52%

CCCN(CCN1CCN(Cc2c[nH]c3ccc(Br)cc23)CC1)C1CCc2nc(N)sc2C1 (racemic)
Ki [1]: 376 nM | Ki [2]: 12.9 nM | Ratio Ki [3]: 29

CCCN(CCN1CCN(Cc2c[nH]c3cccc(OC)c23)CC1)C1CCc2nc(N)sc2C1 (racemic)
Ki [1]: 1880 nM | Ki [2]: 25 nM | Ratio Ki [3]: 75

CCCN(CCN1CCN(c2c(Cl)ccc3[nH]ccc23)CC1)[C@H]1CCc2nc(N)sc2C1
Ki [1]: 74.5 nM | EC50 [5]: 3.93 nM | Ki [2]: 0.87 nM | Emax [6]: 87.6% | Emax [9]: 104%

CCCN(CCN1CCN(c2cc(F)c3[nH]ccc3c2)CC1)[C@H]1CCc2nc(N)sc2C1
Ki [1]: 156 nM | Ki [2]: 3.66 nM | Ratio Ki [3]: 43

CCCN(CCC)CCc1cccc2c1CC(=O)N2
Activity [8]: Active

CCCN(CCN1CCN(Cc2c[nH]c3ccc(F)cc23)CC1)C1CCc2nc(N)sc2C1 (racemic)
Ki [1]: 854 nM | Ki [2]: 12.1 nM | Ratio Ki [3]: 71

CCCN(CCN1CCN(Cc2c[nH]c3ccc(OC)cc23)CC1)C1CCc2nc(N)sc2C1 (racemic)
Ki [1]: 1640 nM | Ki [2]: 15.9 nM | Ratio Ki [3]: 101
